OXTR potentiate = human OXTR potentiation. P30559. CHO-OTR cells, Fluo-8 calcium fluorescence, potentiator mode; 0% = oxytocin EC15, 100% = EC100. activation, % at 3 µM. 320,000 compounds, 0.061% hits. AID 2445;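 active means activation above that plate's cutoff, the mean activation of tested compounds plus 3 SD, cut at about 6.6% in these data, passing the limit was not always enough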;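 further: 100% uses oxytocin at 75 nM as the full agonist control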
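Material: human OTR in CHO cells. Compound: 3.0 µM, one dose. Timing: compound 6 min at room temperature before oxytocin, 100 s read. Evaluation: % activation of max/min ratio relative to oxytocin controls. Replication: single well per compound, singlicate. Signal: Fluo-8 calcium dye fluorescence.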
TAAR1 agonist = agonists of human TAAR1. Q96RJ0. CHO RD-HGA16 TAAR1, Fluo-8 calcium fluorescence; vehicle wells 0%, saturating PEA agonist 100%. activation, % at 3 µM. 360,000 compounds, 0.99% hits;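 active means activation above the mean activation of all test compounds in the run plus 3 SD, cut at about 38% in these data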
Target sequence (Q96RJ0 whole entry, looked up): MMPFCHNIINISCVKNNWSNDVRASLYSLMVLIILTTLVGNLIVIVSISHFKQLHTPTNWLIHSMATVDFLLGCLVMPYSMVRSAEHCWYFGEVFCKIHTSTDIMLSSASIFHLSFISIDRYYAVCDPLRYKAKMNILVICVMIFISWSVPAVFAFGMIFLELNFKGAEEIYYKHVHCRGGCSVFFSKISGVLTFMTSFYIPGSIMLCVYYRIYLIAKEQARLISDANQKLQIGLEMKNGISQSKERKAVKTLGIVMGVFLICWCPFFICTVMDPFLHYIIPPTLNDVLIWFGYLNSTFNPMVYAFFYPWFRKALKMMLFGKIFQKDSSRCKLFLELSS
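Assay system – CHO-derived RD-HGA16 cells with stable Gα16 and human TAAR1 · Compound dosing – one-point dosing at 3 µM (nominal) · Incubation – 17-24 h seeding, 75 min 37 °C dye, 30 min RT · Measured by – kinetic Fluo-8 calcium fluorescence · Control set – DMSO vehicle as 0%, PEA at EC100 as 100% · Repeats – single well for each compound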
TAAR1 antagonist = antagonists of human TAAR1 | Q96RJ0 | CHO RD-HGA16 TAAR1, Fluo-8 calcium fluorescence, antagonist | inhibition, % at 3 µM | 360,000 compounds, 1.5% hits | AID 624466;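 active means inhibition above a per-plate cutoff, the mean inhibition of test compounds on that plate plus 3 SD, cut at about 49% in these data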;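 further: 0% = DMSO plus EC80 beta-PEA response and 100% = DMSO alone without agonist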
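Test system: RD-HGA16 CHO cells with stable hTAAR1 and Gα16 / Probe or stimulus: EC80 β-phenethylamine stimulus / Times: seeding 17-24 h prior, 75-min 37 °C, 30-min RT dye loading / Detection: Fluo-8 calcium-sensitive fluorescence / Read-out basis: % inhibition scaled between DMSO and EC80 PEA controls / Repeats: singlicate, one well per test compound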
OXTR agonist = human OXTR agonism; P30559; CHO-OTR cells, Fluo-8 calcium fluorescence; normalized: DMSO 0%, oxytocin 100%; activation, % at 3 µM; 320,000 compounds, 0.32% hits;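 active means activation above the mean of all tested compounds plus 3 SD, cutoff set per screening run, cut at about 20% in these data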;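 further: peak over basal fluorescence ratio from a 100 s FLIPR kinetic read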
V1aR counter = counter-screen for oxytocin receptor agonists: human V1a receptor agonists; activation, % at 3 µM; 320,000 compounds, 0.25% hits; CHO-V1R cells, Fluo-8 calcium fluorescence, agonist mode; 0% DMSO, 100% 3 nM vasopressin; P37288;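 active means activation above the mean activation of all tested compounds plus 3 SD, per screening run, cut at about 20% in these data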;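 further: signal is peak over basal fluorescence ratio across a 100 second FLIPR read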
TAAR1 nonsel count = nonselective antagonist in TAAR1 antagonist counter-screen; inhibition, % at 3 µM; 2,400 compounds, 77% hits; AID 651780; counterscreen cell line, calcium fluorescence, antagonist mode; shares compounds with TAAR1 antagonist; in the data active means inhibition above about 22%;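 further: CHO-Ga16 host cells stimulated with ATP at an EC80 level; 0% = agonist EC80 plus vehicle and 100% = vehicle without agonist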
TAAR1 antag conf = human TAAR1 antagonism, confirmed | shares compounds with TAAR1 antagonist | TAAR1-expressing cells, fluorescence antagonist read-out | inhibition, % at 3 µM | 2,400 compounds, 40% hits | AID 651785; in the data active means inhibition above about 49%;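 further: CHO-Ga16 host cells challenged with agonist PEA near its EC80; 0% = agonist at EC80 plus vehicle and 100% = vehicle with no agonist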
Ga16 nonsel ag = nonselective Ga16 agonism, counter-screen; 2,400 compounds, 18% hits; shares compounds with TAAR1 antagonist; activation, % at 3 µM; Ga16-expressing cells, calcium fluorescence, agonist counterscreen; in the data active means activation above about 12%;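 further: 0% = vehicle wells and 100% = saturating stimulus response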
TAAR1 ag count = counter-screen for human TAAR1 antagonists: TAAR1 agonists; shares compounds with TAAR1 antagonist; hTAAR1 cell line, fluorescence activation, agonist mode; activation, % at 3 µM; 2,400 compounds, 2% hits; in the data active means activation above about 37%;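 further: CHO cells stably expressing TAAR1 with calcium dye readout; 0% = DMSO vehicle and 100% = full agonist response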
An asterisk follows results filed as active; . = not tested or not shown. An excerpt weighted towards active compounds, which were near 2.3% of everything screened.

SMILES	OXTR potentiate	TAAR1 agonist	TAAR1 antagonist	OXTR agonist	V1aR counter	TAAR1 nonsel count	TAAR1 antag conf	Ga16 nonsel ag	TAAR1 ag count
CC[C@H](C)C(C(=O)N1CCN(C(=O)OC(C)(C)C)CC1)n1cc(C(Cc2ccc(O)cc2)NC(=O)OC(C)(C)C)nn1 (some centres undefined)	-11	22	56*	1	-1	30*	48	7	8
CCCCNC(=O)C[C@@H]1C[C@@]2(C(=O)OCC)CCCC=C2N(Cc2ccc(Cl)cc2Cl)C1=O	.	0	-23	.	.	.	.	.	.
COc1ccc(C2CC(=O)C(c3cccc(C)c3)=CN2Cc2ccccc2)cc1 (centres undefined)	.	3	66*	.	.	22*	40	2	1
Cn1cc(CNC(=O)c2cc(-c3ccccc3)nc3ccc(Br)cc23)cn1	-3	10	43	-1	1	.	.	.	.
COc1cccc(C(=O)N(Cc2ccc(N(C)C)cc2)C2CCS(=O)(=O)C2)c1 (centres undefined)	-1	-2	106*	1	0	4	-4	5	4
O=C(NCc1cc(C(F)(F)F)ccc1Cl)c1cccc2c1C(=O)c1ccc(N3CCOCC3)cc1S2(=O)=O	-9	18	60*	15	1	33*	50*	22*	22
COC(=O)C1(F)C(=O)NC(=O)NC1OC (centres undefined)	.	1	-17	.	.	.	.	.	.
COc1ccc(OCC(=O)Nc2ccc(N3CCN(C(=O)c4ccco4)CC3)cc2)cc1	-1	3	-2	6	4	.	.	.	.
CCN(CC)C(=O)c1cccc(-c2csc(C(C)(O)c3ccc(OC)cc3)n2)c1 (centres undefined)	.	16	86*	.	.	40*	60*	15*	17
Cc1sc2ncnc(N3CCC(C(=O)N(C)CC(=O)Nc4ccccc4Br)CC3)c2c1C	-12	10	63*	4	2	27*	44	9	8
CCOc1cc(N2CCC(O)CC2)ccc1Nc1ncc2c(n1)N(C)c1ccccc1C(=O)N2C	.	6	45	.	.	.	.	.	.
COC(=O)[C@H]1C[C@@H]1[C@H](NC(=O)[C@H]1C[C@@H]1[C@H](NC(=O)OCc1ccccc1)c1ccccc1)c1ccccc1	-17	11	59*	0	0	30*	34	5	1
Cc1nn(-c2ccccc2)c(C)c1NC(=O)COC(=O)c1ccc(NC(=O)CC#N)cc1	-7	11	28	1	3	.	.	.	.
COc1cc(Nc2ccccn2)cc(C(=O)Nc2cccc(C(F)(F)F)c2)c1	-15	7	54*	0	1	34*	46	7	2
CCOc1ccc(/C=C/C(O)=C2/C(=O)NC3(C)CC2c2ccccc2O3)cc1OC (centres undefined)	-16	12	60*	-2	0	27*	49*	10	23
CCCCCCCCNc1nc(Cl)nc(NCCN2CCOCC2)n1	2	1	14	0	0	.	.	.	.
O=c1[nH]n(-c2ccccc2)c(=O)cc1Cl	.	0	1	.	.	.	.	.	.
COc1cccc2cc(-c3cc(=O)oc4ccc(O)cc34)oc12	-17	5	50*	-2	0	17	24	4	1
COc1ccc2c(c1OC)C(=O)N1c3ccccc3C(=O)N(c3ccc(F)cc3)C21 (centres undefined)	-6	19	82*	-2	-1	28*	49*	8	11
O=C(Nc1nc(-c2ccccc2)c(-c2ccccc2)s1)c1ccc(S(=O)(=O)N2CCCC2)cc1	-2	6	107*	0	0	0	0	-1	-1
O=C(C[n+]1ccccc1)N/N=C/c1ccc(C(=O)O)cc1	-5	0	2	0	1	.	.	.	.
COCCNC(=O)C(c1ccc(F)cc1)N(Cc1ccccc1)C(=O)CCC(=O)Nc1nccs1 (centres undefined)	0	1	13	2	2	.	.	.	.
COc1cc(-c2nc3ccccn3c2NCC2CCCO2)ccc1O (centres undefined)	-3	19	59*	1	1	30*	47	10	11
CSc1ccc(C(=O)NCC2CCN(C(=O)C(=O)c3cc4ccccc4o3)CC2)cc1	.	2	-23	.	.	.	.	.	.
CC(=O)Nc1cccc(NC(=O)Cc2ccc3ccccc3c2)c1	-19	8	11	13	9	.	.	.	.
SMILES	OXTR potentiate	TAAR1 agonist	TAAR1 antagonist	OXTR agonist	V1aR counter	TAAR1 nonsel count	TAAR1 antag conf	Ga16 nonsel ag	TAAR1 ag count
COc1ccc2c(Cn3cnc4cc([N+](=O)[O-])ccc4c3=O)cc(=O)oc2c1	-4	.	.	1	0	.	.	.	.
COc1ccc(CCNCC(O)c2ccccc2)cc1 (centres undefined)	0	10	-21	1	2	.	.	.	.
C=CCNC(=O)c1ccccc1NC(=O)c1ccc(Cl)c(S(=O)(=O)Nc2ccccc2)c1	-7	18	55*	1	3	28*	46	7	13
Cc1cc(OCC(=O)Nc2ccncc2)ccc1[N+](=O)[O-]	-22	5	6	10	8	.	.	.	.
COc1ccc(-c2cc(C(=O)NCCCN3CCCC3=O)c3ccccc3n2)cc1	7	10	50*	0	0	20	33	7	3
COc1cc(-c2cc(C(=O)Nc3ccc(N4CCOCC4)cc3)c3ccccc3n2)cc(OC)c1OC	-4	13	72*	0	0	32*	51*	7	6
CCc1nc(NCCO)c(C#N)c2c1CSC(C)(C)C2	-5	15	59*	-1	0	31*	51*	7	5
O=C(COC(=O)c1ccc(O)cc1O)Nc1cc(-c2ccccc2)nn1-c1ccccc1	-18	12	72*	3	3	35*	38	9	11
COc1ccc(S(=O)(=O)N2CCCCCC2)cc1C(=O)OCc1cccc(OC)c1OC	-9	4	58*	0	0	22*	43	7	15
CC(=O)c1ccc(NC(=O)N2CCCC(C(=O)c3ccc4c(c3)OCO4)C2)cc1 (centres undefined)	-12	10	49*	3	7	22*	35	11	11
CCOC(=O)C1(C)CCN1C(=O)c1ccc2ccccc2c1 (centres undefined)	.	3	-15	.	.	.	.	.	.

Assay outcomes (PubChem)
